Measured values reported in ChEMBL document CHEMBL4038284, “Synthesis of novel quinoline-based 4,5-dihydro-1H-pyrazoles as potential anticancer, antifungal, antibacterial and antiprotozoal agents” (Eur J Med Chem, 2017).
Converted amounts (≈) assume the structure as drawn. The source made the active and inactive calls. No cut-off for these calls is given here.

What was measured:
[1] = system: HL-60(TB); assay: Growth inhibition of human HL-60(TB) cells at 10 uM incubated for 48 hrs by sulforhodamine B assay; assay type: functional, cell-based
Summary of the method: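 NCI 60-line single-dose screen at 10 μM, 48 h. Cells in RPMI-1640 with 5% FBS and 2 mM L-glutamine at 37 °C, 5% CO2. Growth measured by TCA fixation and SRB staining (515 nm), relative to time-zero and untreated control wells.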

[2] = system: EKVX; assay: Growth inhibition of human EKVX cells at 10 uM incubated for 48 hrs by sulforhodamine B assay; assay type: functional, cell-based
Summary of the method: (§1)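 NCI 60-cell-line screen at a single 10 µM dose. Cells in RPMI-1640 with 5% FBS and 2 mM L-glutamine, pre-incubated 24 h, then treated for 48 h at 37 °C. TCA fixation, sulforhodamine B staining, absorbance at 515 nm. Percentage growth calculated against time-zero and untreated controls.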

[3] = system: NCI-H460; assay: Growth inhibition of human NCI-H460 cells at 10 uM incubated for 48 hrs by sulforhodamine B assay; assay type: functional, cell-based
Summary of the method: (§2)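 NCI 60-line panel, single 10 μM dose. Cells were grown in RPMI-1640 with 5% FBS and 2 mM L-glutamine and pre-incubated 24 h before compound addition (DMSO stock). Exposure was 48 h at 37 °C, 5% CO2. Cells were fixed with cold TCA (10% final), stained with 0.4% SRB, bound dye dissolved in 10 mM Tris base, A515 read. Growth was taken relative to time-zero and untreated control plates.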

[4] = system: COLO 205; assay: Growth inhibition of human COLO205 cells at 10 uM incubated for 48 hrs by sulforhodamine B assay; assay type: functional, cell-based; summary of the method: as §1
[5] = system: HCT-15; assay: Growth inhibition of human HCT15 cells at 10 uM incubated for 48 hrs by sulforhodamine B assay; assay type: functional, cell-based; summary of the method: as §1
[6] = system: HT-29; assay: Growth inhibition of human HT-29 cells at 10 uM incubated for 48 hrs by sulforhodamine B assay; assay type: functional, cell-based; summary of the method: as §2
[7] = system: KM12; assay: Growth inhibition of human KM12 cells at 10 uM incubated for 48 hrs by sulforhodamine B assay; assay type: functional, cell-based; summary of the method: as §2
[8] = system: U-251; assay: Growth inhibition of human U251 cells at 10 uM incubated for 48 hrs by sulforhodamine B assay; assay type: functional, cell-based
Summary of the method: (§3)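 NCI-60 single-dose screen at 10 µM for 48 h. Cells were grown in RPMI-1640 with 5% FBS and 2 mM L-glutamine and preincubated 24 h before compound. Time-zero plates were TCA-fixed at compound addition. After exposure, cells were TCA-fixed, stained with SRB and read at 515 nm. Percentage growth was calculated against time-zero and untreated-control absorbances.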

[9] = system: SK-MEL-28; assay: Growth inhibition of human SK-MEL-28 cells at 10 uM incubated for 48 hrs by sulforhodamine B assay; assay type: functional, cell-based; summary of the method: as §3
[10] = system: SK-MEL-5; assay: Growth inhibition of human SK-MEL-5 cells at 10 uM incubated for 48 hrs by sulforhodamine B assay; assay type: functional, cell-based; summary of the method: as §3
[11] = system: IGROV-1; assay: Growth inhibition of human IGROV1 cells at 10 uM incubated for 48 hrs by sulforhodamine B assay; assay type: functional, cell-based; summary of the method: as §2
[12] = system: OVCAR-8; assay: Growth inhibition of human OVCAR8 cells at 10 uM incubated for 48 hrs by sulforhodamine B assay; assay type: functional, cell-based; summary of the method: as §2
[13] = system: TK-10; assay: Growth inhibition of human TK10 cells at 10 uM incubated for 48 hrs by sulforhodamine B assay; assay type: functional, cell-based; summary of the method: as §3
[14] = system: UO-31; assay: Growth inhibition of human UO31 cells at 10 uM incubated for 48 hrs by sulforhodamine B assay; assay type: functional, cell-based; summary of the method: as §3
[15] = system: Candida albicans; assay: Growth inhibition of Candida albicans ATCC 10231 at 125 ug/ml incubated for 48 hrs under dark condition by broth microdilution method relative to control; assay type: functional; conditions: ATCC 10231, 48 h, read-out: GI
Summary of the method: (§4)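 CLSI M27-A3 broth microdilution in RPMI-1640, DMSO ≤1%. Inoculum 1-5 × 10^3 CFU/mL. Incubated 48 h at 30 °C, dark. % inhibition = 100 − (OD405 test − sterility control)/(OD405 growth control − sterility control), with growth and sterility control wells. Triplicate.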

[16] = system: Candida albicans; assay: Growth inhibition of Candida albicans ATCC 10231 at 62.5 ug/ml incubated for 48 hrs under dark condition by broth microdilution method relative to control; assay type: functional; conditions: ATCC 10231, 48 h, read-out: GI; summary of the method: as §4
[17] = system: Candida albicans; assay: Growth inhibition of Candida albicans ATCC 10231 at 3.4 ug/ml incubated for 48 hrs under dark condition by broth microdilution method relative to control; assay type: functional; conditions: ATCC 10231, 48 h, read-out: GI
[18] = system: Cryptococcus neoformans; assay: Growth inhibition of Cryptococcus neoformans ATCC 32264 at 15.62 ug/ml incubated for 48 hrs under dark condition by broth microdilution method relative to control; assay type: functional; conditions: ATCC 32264, 48 h, read-out: GI; summary of the method: as §4
[19] = system: Cryptococcus neoformans; assay: Growth inhibition of Cryptococcus neoformans ATCC 32264 at 7.8 ug/ml incubated for 48 hrs under dark condition by broth microdilution method relative to control; assay type: functional; conditions: ATCC 32264, 48 h, read-out: GI; summary of the method: as §4
[20] = system: Staphylococcus aureus; assay: Antibacterial activity against methicillin-resistant Staphylococcus aureus ATCC 43300 after 24 hrs by resazurin dye based microdilution assay; assay type: functional; conditions: ATCC 43300, 24 h
Summary of the method: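 Broth microdilution in Mueller Hinton broth, inoculum 5 × 10^5 – 8 × 10^5. Compound stocks diluted in MHB with 5% DMSO and 0.1% Tween 80. Incubation 24 h at 35-37 °C. MIC is the lowest concentration with visible growth inhibition and/or by resazurin (1 mg/mL) read-out. Gentamicin as control. Run in duplicate, replicated at least three times.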

[21] = system: Plasmodium falciparum; assay: Antiplasmodial activity against chloroquine-sensitive Plasmodium falciparum 3D7 assessed as reduction in parasitic LDH activity after 48 hrs by Malstat reagent based […] method; assay type: functional; conditions: 3D7, 48 h
Summary of the method: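 Unsynchronized P. falciparum 3D7 at 0.5% parasitemia and 1% hematocrit in RPMI with 3% Albumax II. Exposed to 100, 25, 6.25 and 1.56 µg/mL for 48 h at 37 °C under 90% N2/5% CO2/5% O2. After three freeze-thaw cycles, LDH measured with Malstat and NBT/PES, 1 h in the dark, read at 650 nm. IC50 by Probit; triplicate, ≥2 experiments.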

[22] = system: U-937; assay: Cytotoxicity against human U937 cells after 72 hrs by MTT assay; assay type: cell-based; conditions: u-937, 72 h
Summary of the method: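 Exponentially growing U-937 at 1 × 10^5 cells/mL in RPMI-1640 with 10% FBS were exposed to 200, 50, 12.5 and 3.125 µg/mL for 72 h at 37 °C, 5% CO2. MTT for 3 h, stopped with isopropanol/SDS, formazan read at 570 nm, blank-corrected. LC50 by Probit from % viability against untreated cells. Triplicate, at least two independent experiments.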

[23] = system: Trypanosoma cruzi; assay: Antitrypanosomal activity against Trypanosoma cruzi Tulahuen intracellular amastigote harboring LacZ infected in human U937 cells after 72 hrs by CPRG/Nonidet reagent based spectrophotometric method; assay type: functional, cell-based; conditions: U-937, 72 h
Summary of the method: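 U-937 cells at 2.5 × 10^5 cells/mL in RPMI-1640 with 10% serum and 0.1 µg/mL PMA were infected with β-galactosidase-transfected Tulahuen epimastigotes at 5 parasites per cell. Infected cells were exposed to 50, 12.5, 3.125 and 0.78 µg/mL for 72 h. CPRG (100 uM) and 0.1% Nonidet P-40 were added for 3 h, read at 570 nm. EC50 by Probit. Triplicate, at least two experiments; benznidazole as reference.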

Structure (SMILES) | growth inhibition (GI) [1] | growth inhibition (GI) [2] | growth inhibition (GI) [3] | growth inhibition (GI) [4] | growth inhibition (GI) [5] | growth inhibition (GI) [6] | growth inhibition (GI) [7] | growth inhibition (GI) [8] | growth inhibition (GI) [9] | growth inhibition (GI) [10] | growth inhibition (GI) [11] | growth inhibition (GI) [12] | growth inhibition (GI) [13] | growth inhibition (GI) [14] | inhibition of growth at 125 µg/mL [15] [%] | inhibition of growth at 62.5 µg/mL [16] [%] | inhibition of growth at 3.4 µg/mL [17] [%] | inhibition of growth at 15.62 µg/mL [18] [%] | inhibition of growth at 7.8 µg/mL [19] [%] | MIC [20] [mg/L] | other results
COc1ccc(C2=NN(c3ccc(Cl)cc3)C(c3cccc(Nc4ccnc5cc(Cl)ccc45)c3)C2)cc1 (configuration not stated) | inactive | inactive | inactive | inactive | inactive | inactive | inactive | inactive | inactive | inactive | inactive | inactive | inactive | inactive | 1.92 | 5.46 | 0 | 12.6 | 10.1 | > 1000 | EC50 [21]: 44.6 mg/L (≈ 82.6 µM); LC50 [22]: > 200 mg/L; EC50 [23]: 44.6 mg/L (≈ 82.6 µM)
O=CN1N=C(c2ccc(Cl)cc2)CC1c1cccc(Nc2ccnc3cc(Cl)ccc23)c1 (configuration not stated) | Active | Active | Active | Active | Active | Active | Active | Active | Active | Active | Active | Active | Active | Active | 35.7 | 28.2 | 9.81 | 44 | 39.5 | > 1000 | EC50 [21]: 24.7 mg/L (≈ 53.6 µM); LC50 [22]: 0.6 mg/L (≈ 1.3 µM); EC50 [23]: 0.7 mg/L (≈ 1.52 µM)
Clc1ccc(C2=NN(c3ccc(Cl)cc3)C(c3cccc(Nc4ccnc5cc(Cl)ccc45)c3)C2)cc1 (configuration not stated) | inactive | inactive | inactive | inactive | inactive | inactive | inactive | inactive | inactive | inactive | inactive | inactive | inactive | inactive | 19.9 | 11.8 | 0 | 23.1 | 18.4 | > 1000 | EC50 [21]: 10.3 mg/L (≈ 18.9 µM); LC50 [22]: > 200 mg/L; EC50 [23]: 55.8 mg/L (≈ 103 µM)
COc1cc(C(=O)/C=C/c2cccc(Nc3ccnc4cc(Cl)ccc34)c2)cc(OC)c1OC | Active | Active | Active | Active | Active | Active | Active | Active | Active | Active | Active | Active | Active | Active | 10.7 | 7.6 | 1.24 | 0 | 0 | > 1000 | EC50 [21]: 14.1 mg/L (≈ 29.7 µM); LC50 [22]: 0.9 mg/L (≈ 1.89 µM); EC50 [23]: 1.09 mg/L (≈ 2.3 µM)
